# Results taken from ChEMBL document CHEMBL1944531, “In silico assay for assessing phospholipidosis potential of small druglike molecules: training, validation, and refinement using several data sets” (J Med Chem, 2012).
# Test: Induction of phospholipidosis in bovine corneal fibroblasts assessed as lamellar inclusion bodies at 20 uM after 72 hrs by light microscopy
# Parameters: species or system Bos taurus, Cornea
# Details: cattle, corneal fibroblast
# In short: (§1)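 Primary bovine corneal fibroblasts from collagenase-treated explants, passage 2–8, grown in DMEM/10% FCS/L-glutamine/antibiotics at 37 °C, 5% CO2. Confluent cells exposed 72 h to compound at 2.5, 5.0, 7.5, 10.0, 12.5, 15.0 or 20 μM (DMSO 1% where used). Controls: medium, 1% DMSO, imipramine 10 μM, in duplicate. Cells were fixed in 1% glutaraldehyde, stained overnight with 1% tannic acid, and black intracytoplasmic inclusions scored qualitatively by light microscopy.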
row,Compound,Activity
1,Cc1c(Cl)ccc2c1N1[C@H](CNC[C@H]1C)C2,Toxic
2,CCO[C@@H](C)c1ccc2c(n1)N1[C@@H](CNC[C@H]1C)C2.Cl,Toxic

# Test: Induction of phospholipidosis in bovine corneal fibroblasts assessed as lamellar inclusion bodies after 72 hrs by light microscopy
# Parameters: species or system Bos taurus, Cornea
# Details: cattle, corneal fibroblast
row,Compound,Activity
1,Cc1cc(C#Cc2cn(-c3ccc(F)cc3)c(C)n2)ccn1,Non-toxic
2,Cc1cccc(CN2CCN(C(c3ccccc3)c3ccc(Cl)cc3)CC2)c1 (centres undefined) [MECLIZINE],Toxic
3,CNCCCC12CCC(c3ccccc31)c1ccccc12 [MAPROTILINE],Toxic
4,GENTAMICIN,Non-toxic
5,CC(C)CC(N(C)C)C1(c2ccc(Cl)cc2)CCC1.Cl (centres undefined),Toxic
6,CCN(CC)CCCC(C)Nc1ccnc2cc(Cl)ccc12 (centres undefined) [CHLOROQUINE],Toxic
7,O=C(CCCN1CCC(O)(c2ccc(Cl)cc2)CC1)c1ccc(F)cc1 [HALOPERIDOL],Toxic
8,CN(CC[C@H]1CC[C@H](CN2CCCCC2)CC1)C(=O)Oc1ccc(C(F)(F)F)cc1,Toxic
9,CN1CCN([C@@H]2CCN(C(=O)c3cc(C(F)(F)F)cc(C(F)(F)F)c3)C[C@@H]2c2ccccc2)CC1,Toxic
10,CCN(CC)CCOc1ccc2c(c1)C(=O)c1cc(OCCN(CC)CC)ccc1-2 [TILORONE],Toxic
11,CN1C(=O)CN=C(c2ccccc2)c2cc(Cl)ccc21 [DIAZEPAM],Non-toxic
12,CN(C)CCCC1(c2ccc(F)cc2)OCc2cc(C#N)ccc21 (centres undefined) [CITALOPRAM],Toxic
13,COc1cc(-c2nc(N)c(CN)c(-c3ccc(Cl)cc3Cl)n2)cc(OC)c1OC,Toxic
14,CC(C)COc1ccc(S(C)(=O)=O)cc1C(=O)N1Cc2cnc(C(F)(F)F)cc2C1,Non-toxic
15,CN1CCN(C(c2ccccc2)c2ccccc2)CC1 [CYCLIZINE],Toxic
16,OCCOCCN1CCN(C(c2ccccc2)c2ccc(Cl)cc2)CC1 (centres undefined) [HYDROXYZINE],Toxic
17,O=C(c1cc(C(F)(F)F)cc(C(F)(F)F)c1)N1CC[C@@H](N2CCOCC2)[C@@H](c2ccc(Cl)cc2)C1,Toxic
18,Cc1c(Cl)ccc2c1N1[C@H](CNC[C@H]1C)C2,Toxic
19,COc1ccc(C2CCOCC2)c2sc(NC(=O)N(C)C3CCN(C)CC3)nc12,Toxic
20,CCCCc1oc2ccccc2c1C(=O)c1cc(I)c(OCCN(CC)CC)c(I)c1 [AMIODARONE],Toxic
21,NCC[C@H](O)C(=O)N[C@@H]1C[C@H](N)[C@@H](O[C@H]2O[C@H](CN)[C@@H](O)[C@H](O)[C@H]2O)[C@H](O)[C@H]1O[C@H]1O[C@H](CO)[C@@H](O)[C@H](N)[C@H]1O [AMIKACIN],Non-toxic
22,CN(C)CCCn1c2c(c3ccccc31)CCCCCC2 [IPRINDOLE],Toxic
23,CCC1(c2ccccc2)C(=O)NC(=O)NC1=O [PHENOBARBITAL],Non-toxic
24,COc1ccc(S(=O)(=O)N(c2ccc(F)cc2)C2CCN([C@@H]3COCC[C@@]3(O)c3ccccc3)CC2)cc1,Non-toxic
25,CN(C(=O)C(C)(C)c1cc(C(F)(F)F)cc(C(F)(F)F)c1)c1cnc(NCCO)cc1-c1ccccc1Cl,Non-toxic
26,CC(OCC1CC1)c1ccc2c(n1)N1[C@@H](CNC[C@H]1C)C2 (some centres undefined),Toxic
27,C[C@@H]1CNC[C@H]2Cc3ccc(Cl)nc3N21,Non-toxic
28,C1CCC(C(CC2CCCCN2)C2CCCCC2)CC1 (centres undefined) [PERHEXILINE],Toxic

row,Compound,Activity
1,CCO[C@@H](C)c1ccc2c(n1)N1[C@@H](CNC[C@H]1C)C2.Cl,Non-toxic
2,CN(C)CCCN1c2ccccc2CCc2ccccc21 [IMIPRAMINE],Toxic
3,CC(C)(N)Cc1ccc(Cl)cc1 [CHLORPHENTERMINE],Toxic
4,CC(=O)Nc1ccc(N2CCN(CCCN(C)C)CC2)cc1 [PIPERAMIDE],Toxic
5,Cc1cc(-c2cc(-c3ccccc3C)c(C(=O)NCc3cc(C(F)(F)F)cc(C(F)(F)F)c3)cn2)ccn1,Non-toxic
6,CC(C)NCC(O)COc1cccc2ccccc12 (centres undefined) [PROPRANOLOL],Toxic
7,[H]/N=C(/N)N[C@H]1[C@H](O)[C@@H](O)[C@H](O[C@@H]2O[C@@H](C)[C@](O)(C=O)[C@H]2O[C@@H]2O[C@@H](CO)[C@H](O)[C@@H](O)[C@@H]2NC)[C@@H](N/C(N)=N\[H])[C@@H]1O [STREPTOMYCIN],Non-toxic
8,CN(C)CCCN1c2ccccc2CCc2ccc(Cl)cc21 [CLOMIPRAMINE],Toxic
9,CC(C)(CCn1cnc(-c2cccnc2)c1)NCC(=O)N1CCC[C@H]1C#N.CS(=O)(=O)O,Non-toxic
10,C[C@H](C(N)=O)N1CCc2cc(OCc3cccc(F)c3)ccc2C1,Toxic
11,O=C(N[C@H](CO)[C@H](O)c1ccc([N+](=O)[O-])cc1)C(Cl)Cl [CHLORAMPHENICOL],Non-toxic
12,CC/C(=C(\c1ccccc1)c1ccc(OCCN(C)C)cc1)c1ccccc1 [TAMOXIFEN],Toxic
13,CN(C)CCCN1c2ccccc2Sc2ccccc21 [PROMAZINE],Toxic
14,CCN(CCO)CCCCOc1ccc2c(-c3ccc(Br)cc3)nsc2c1,Toxic
15,NCc1c(N)nc(-c2ccccc2)nc1-c1ccc(Cl)cc1Cl,Toxic
16,CN1CCN(C(c2ccccc2)c2ccc(Cl)cc2)CC1 (centres undefined) [CHLORCYCLIZINE],Toxic
17,Cc1ccc2c(n1)N1[C@@H](CNC[C@H]1C)C2,Non-toxic
18,CN(C)CCCN1c2ccccc2Sc2ccc(Cl)cc21 [CHLORPROMAZINE],Toxic
19,CC[C@H]1OC(=O)[C@H](C)[C@@H](O[C@H]2C[C@@](C)(OC)[C@@H](O)[C@H](C)O2)[C@H](C)[C@@H](O[C@@H]2O[C@H](C)C[C@H](N(C)C)[C@H]2O)[C@](C)(O)C[C@@H](C)C(=O)[C@H](C)[C@@H](O)[C@]1(C)O [ERYTHROMYCIN],Non-toxic
20,COc1cc(F)c(C(OC)C(=O)NCc2ccc(C(=N)N)cc2)c(F)c1.Cl (centres undefined),Non-toxic
21,COc1cc2c(cc1OC)[C@@H]1C[C@H](N)[C@@H](N3C[C@@H](C)CC3=O)CN1CC2,Non-toxic
22,CCCC(CCC)C(=O)O [VALPROIC ACID],Non-toxic
23,CCN(CC)CCCC(C)Nc1c2ccc(Cl)cc2nc2ccc(OC)cc12 (centres undefined) [QUINACRINE],Toxic
24,CS(=O)(=O)O.Cc1cc(-c2cnccn2)nn1CCC(C)(C)NCC(=O)N1CCC[C@H]1C#N,Non-toxic
25,CS(=O)(=O)O.C[C@H](NCc1ccc(OCc2cccc(F)c2)cc1)C(N)=O [SAFINAMIDE MESYLATE],Toxic
26,CCCC[C@@H]1CC(=O)[C@]2(O)O[C@@H]3[C@@H](NC)[C@@H](O)[C@@H](NC)[C@H](O)[C@H]3O[C@@H]2O1 [TROSPECTOMYCIN],Non-toxic
27,CN1CCN(C2=Nc3cc(Cl)ccc3Nc3ccccc32)CC1 [CLOZAPINE],Toxic

# Test: Induction of phospholipidosis in bovine corneal fibroblasts assessed as lamellar inclusion bodies at 7.5 uM after 72 hrs by light microscopy
# Parameters: species or system Bos taurus, Cornea
# Details: cattle, corneal fibroblast
# In short: as §1
row,Compound,Activity
1,CC(OCC1CC1)c1ccc2c(n1)N1[C@@H](CNC[C@H]1C)C2 (some centres undefined),Toxic

# Test: Induction of phospholipidosis in bovine corneal fibroblasts assessed as lamellar inclusion bodies at 2.5 to 20 uM after 72 hrs by light microscopy
# Parameters: species or system Bos taurus, Cornea
# Details: cattle, corneal fibroblast
# In short: as §1
row,Compound,Activity
1,C[C@@H]1CNC[C@H]2Cc3ccc(Cl)nc3N21,Toxic
